Assay results collected from several papers.
Lines come from different studies, so protocols differ.

Compound	test	system	conditions	solubility
CC[C@H](C)[C@H](NC(=O)[C@H](Cc1ccccc1)NC(=O)[C@H](Cc1ccc(O)cc1)NC(=O)[C@@H]1CCCN1C(=O)[C@@H](N)Cc1ccc(O)cc1)C(=O)N1CCC[C@H]1C(=O)N[C@@H](C)C(=O)NCC(=O)N[C@H](CCCCN)C(=O)NCC(=O)N[C@@H](CCC(=O)O)C(=O)N[C@H](C(=O)N[C@@H](CC(N)=O)C(=O)N[C@@H](CC(C)C)[C@@H](O)CC(=O)N[C@H](C(=O)N[C@@H](C)C(=O)N[C@@H](CCC(=O)O)C(=O)N1CCC[C@@H]1C(=O)N[C@@H](CCCCNC(=O)CCC(=O)O[C@H]1CC[C@@]2(C)C(=CC[C@H]3[C@@H]4CC[C@H]([C@H](C)CCCC(C)C)[C@@]4(C)CC[C@@H]32)C1)C(N)=O)C(C)C)C(C)C	–	aqueous buffer	pH 6.5	> 2.45 mg/mL
O=C1C=C(N(Cc2ccc(Cl)nc2)CC(F)F)CO1	–	methanol	20 °C	> 250 mg/mL
CC[C@H](C)[C@H](NC(C)=O)C(=O)N[C@H]1CSSC[C@@H](C(=O)N[C@H](C(N)=O)[C@@H](C)O)NC(=O)[C@H](CCCNC(=N)N)NC(=O)[C@H](Cc2cnc[nH]2)NC(=O)[C@H](Cc2cccc3ccccc23)NC(=O)CNC(=O)[C@H](Cc2c[nH]c3ccccc23)NC(=O)[C@H](CC(=O)O)NC(=O)[C@H](CCC(N)=O)NC(=O)[C@H](Cc2cn(C)c3ccccc23)NC(=O)[C@H](C(C)C)NC1=O	–	PBS	pH 7.4	0.11 mg/mL
COc1ccc2c(c1)NC(=O)CN2c1nc(C)nc2c1CCC2	–	aqueous buffer	pH 7.4	0.0264 mg/mL
Clc1ccc(CSc2nnc(-c3ccccn3)n2Cc2ccco2)cc1Cl	–	aqueous buffer	pH 6.2	0.00029 mg/mL
COc1cc([C@@H]2c3cc4c(cc3[C@H](O)[C@H]3COC(=O)[C@H]23)OCO4)cc(OC)c1OC	–	water	–	2.2 mg/mL
CC[C@H](C)[C@H](NC(C)=O)C(=O)N[C@H]1CSSC[C@@H](C(=O)N[C@H](C(N)=O)[C@@H](C)O)NC(=O)[C@H](CCCNC(=N)N)NC(=O)[C@H](Cc2c[nH]cn2)NC(=O)[C@](C)(CC)NC(=O)CNC(=O)[C@H](Cc2c[nH]c3ccccc23)NC(=O)[C@H](CC(=O)O)NC(=O)[C@H](CCC(N)=O)NC(=O)[C@H](Cc2c[nH]c3ccccc23)NC(=O)[C@H](C(C)C)NC1=O	–	PBS	pH 7.4	3.47 mg/mL
CNC(=O)O[C@@H](C)/C=C\C(=O)N[C@H]1CC[C@@H](C/C=C(C)/C=C/[C@@H]2C[C@]3(CO3)CC(C)(C)O2)CC1	HPLC	PBS	–	45 µM
C=CC[C@@]1(C)NC(=O)CNC(=O)[C@H](Cc2c[nH]c3ccccc23)NC(=O)[C@H](CC(=O)O)NC(=O)[C@H](CCC(N)=O)NC(=O)[C@H](Cc2c[nH]c3ccccc23)NC(=O)[C@H](C(C)C)NC(=O)[C@@H](NC(=O)[C@@H](NC(C)=O)[C@@H](C)CC)CSSC[C@@H](C(=O)N[C@H](C(N)=O)[C@@H](C)O)NC(=O)[C@H](CCCNC(=N)N)NC(=O)[C@H](Cc2c[nH]cn2)NC1=O	–	PBS	pH 7.4	3.35 mg/mL
COc1ccc(NC(=O)N2CCCCN3[C@H](CN(C)C)[C@H](c4ccc(C#Cc5ccccc5)cc4)[C@@H]3C2)cc1	–	aqueous buffer	pH 7	33 µM
CCc1cc(OC)cc2c(/C=N/NC(=N)NCCc3ccc(C#N)cc3)c[nH]c12	–	PBS	2 h, pH 7.4	55.5 µM
CC(=O)N[C@@H](CC(N)=O)C(=O)N[C@@H](CCCNC(=N)N)C(=O)N[C@@H](CC(C)C)C(=O)N[C@H]1CSSC[C@@H](C(=O)N[C@H](C(N)=O)[C@@H](C)O)NC(=O)[C@H](CCCNC(=N)N)NC(=O)[C@H](Cc2c[nH]cn2)NC(=O)[C@H](Cc2cccc3ccccc23)NC(=O)CNC(=O)[C@H](Cc2c[nH]c3ccccc23)NC(=O)[C@H](CC(=O)O)NC(=O)[C@H](CCC(N)=O)NC(=O)[C@H](Cc2cccc3ccccc23)NC(=O)[C@H](C(C)C)NC1=O	–	PBS	pH 7.4	0.3 mg/mL
O=C(Nc1ccc(-c2ccc(C(=O)Nc3cccc4cccc(S(=O)(=O)O)c34)cc2)cc1)c1ccc([N+](=O)[O-])cc1	–	water	–	0.0047 mg/mL
